Data from ChEMBL document CHEMBL1125366, “Low molecular weight, non-peptide fibrinogen receptor antagonists” (J Med Chem, 1992).
Square brackets hold non-standard residues; d marks the D form. Peptide text beside a SMILES is read from it. * marks the point of attachment. 3Abz = Nc1cccc(C(=O)O)c1; Boc = CC(C)(C)OC(=O)*

Assays:
[1] = biological target: T1, Integrin alpha-IIb/beta-3 (Homo sapiens) (UniProt P05106+P08514); assay: (§1) Inhibition of fibrinogen binding to immobilized fibrinogen receptor; type: protein-complex assay; set-up: reference not given here
[2] = biological target: Integrin alpha-V/beta-3 (Homo sapiens) (UniProt P05106+P06756); assay: Inhibition of fibrinogen binding to immobilized vitronectin receptor; type: protein-complex assay; set-up: reference not given here
[3] = Inhibition of platelet aggregation in human-platelet rich plasma(h-PRP) induced by adenosine 5'-diphosphate-(ADP); type: functional
In short: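 Citrated human PRP with serial inhibitor dilutions; aggregation triggered by 10 μM ADP (final) and followed as rate of light transmission change in an aggregometer; plasma from at least four donors.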

[4] = Inhibition of platelet aggregation in human-platelet rich plasma(h-PRP) induced by collagen; type: functional
In short: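 Citrated human PRP with serial inhibitor dilutions; aggregation triggered by collagen at 2.5 μg/mL (final) and followed as rate of light transmission change in an aggregometer; plasma from at least four donors.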

[5] = Inhibition of platelet aggregation in human-platelet rich plasma(h-PRP) induced by thrombin; type: functional
In short: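 Citrated human PRP with serial inhibitor dilutions; aggregation triggered by thrombin at 0.2 unit/mL (final) and followed as rate of light transmission change in an aggregometer; plasma from at least four donors.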

[6] = biological target: T1, Integrin alpha-IIb/beta-3 (Homo sapiens); assay: as §1; type: protein-complex assay

For `NC(N)=NCCC[C@H](N)C(=O)Nc1cccc(C(=O)NCCC(=O)O)c1`, the Ratio [1] was 1.3, the Ratio [2] was 900 and the IC50 [3] was 51000 nM. For the same compound, the IC50 [4] was 50000 nM and the IC50 [5] was 68000 nM.

`N=C(N)c1ccc(C(=O)NCC(=O)N[C@@H](CC(=O)O)C(=O)N[C@@H](Cc2ccccc2)C(=O)O)cc1` showed a Ratio [1] of 1, a Ratio [2] of 570 and an IC50 [4] of 76000 nM. The IC50 [5] was 78000 nM.

`N=C(N)c1ccc(C(=O)NCCC(=O)N[C@@H](CC(=O)O)C(=O)N[C@@H](Cc2ccc(O)cc2)C(=O)O)cc1` gave a Ratio [1] of 6e-05, an IC50 [3] of 50 nM and an IC50 [4] of 40 nM. The IC50 [5] was 20 nM.

Compound `CC(C)[C@H](NC(=O)[C@H](CC(=O)O)NC(=O)CNC(=O)COc1ccc(C(=N)N)cc1)C(=O)O` has a Ratio [1] of 0.02, a Ratio [2] of 700 and an IC50 [3] of 700 nM. For the same compound, the IC50 [4] was 600 nM and the IC50 [5] was 500 nM.

Work on `CC(C)[C@H](NC(=O)[C@H](CC(=O)O)NC(=O)c1cccc(NC(=O)[C@H](CCCN=C(N)N)NC(=O)OC(C)(C)C)c1)C(=O)O` (Boc-R[3Abz]DV-OH) yielded a Ratio [1] of 0.06, a Ratio [2] of 250 and an IC50 [3] of 4900 nM. The IC50 [4] was 7000 nM and the IC50 [5] was 4400 nM.

Work on `N=C(N)c1ccc(C(=O)NCC(=O)N2CCC(OCC(=O)O)CC2)cc1` yielded a Ratio [1] of 0.008, a Ratio [2] greater than 8000 and an IC50 [3] of 110 nM. It also gave an IC50 [4] of 100 nM and an IC50 [5] of 90 nM.

`N=C(N)NCCC[C@H](N)C(=O)NCC(=O)N[C@@H](CC(=O)O)C(=O)N[C@@H](Cc1ccccc1)C(=O)O` (H-RGDF-OH) gave a Ratio [1] of 0.3, a Ratio [2] of 3.5 and an IC50 [3] of 19000 nM. The IC50 [4] was 38000 nM and the IC50 [5] was 21000 nM.

Work on `N=C(N)c1ccc(C(=O)N[C@@H](CC(=O)O)C(=O)N2CCC(OCC(=O)O)CC2)cc1` yielded a Ratio [1] of 0.02, a Ratio [2] greater than 30000 and an IC50 [3] of 350 nM. It also gave an IC50 [4] of 340 nM and an IC50 [5] of 380 nM.

In the case of `CC(C)[C@H](NC(=O)[C@H](CC(=O)O)NC(=O)CNC(=O)[C@@H](N)CCCNC(=N)N)C(=O)O` (H-RGDV-OH), the Ratio [1] is reported as 0.63, the Ratio [2] is reported as 0.6 and the IC50 [3] is reported as 127000 nM. It also gave an IC50 [4] of 151000 nM and an IC50 [5] of 98000 nM.

Compound `N=C(N)c1ccc(C(=O)NCCCCC(=O)N[C@@H](CC(=O)O)C(=O)N[C@@H](Cc2ccccc2)C(=O)O)cc1` has a Ratio [1] of 0.004, a Ratio [2] of 280 and an IC50 [3] of 200 nM. For the same compound, the IC50 [4] was 400 nM and the IC50 [5] was 100 nM.

In the case of `COC(=O)COc1ccc(C[C@H](C)NS(=O)(=O)c2ccc(C(=N)N)cc2)cc1`, the IC50 [4] is reported as 11000 nM.

Work on `C[C@H](NC(=O)c1ccc(C(=N)N)cn1)C(=O)N1CCC(OCC(=O)O)CC1` yielded a Ratio [1] of 0.0001, a Ratio [2] greater than 30000 and an IC50 [3] of 20 nM. For the same compound, the IC50 [4] was 30 nM and the IC50 [5] was 30 nM.

With `CC(C)[C@H](NC(=O)[C@H](CC(=O)O)NC(=O)CNC(=O)CCc1ccc(C(=N)N)cc1)C(=O)O` the IC50 [4] was 2300 nM.

For `NCc1ccc(C(=O)Nc2cccc(C(=O)NCCC(=O)O)c2)cc1`, the IC50 [4] was 9600 nM.

`C[C@H](NC(=O)c1ccc(C(=N)N)cc1)C(=O)N1CCC(OCC(=O)O)CC1` [RO-44-3888] showed a Ratio [1] of 0.0007, a Ratio [2] greater than 27000 and an IC50 [3] of 50 nM. It also gave an IC50 [4] of 70 nM and an IC50 [5] of 50 nM.

`N=C(N)c1ccc(C(=O)NCC(=O)c2ccc(OCC(=O)O)cc2)nc1` gave a Ratio [1] of 0.001, a Ratio [2] greater than 20000 and an IC50 [3] of 30 nM. It also gave an IC50 [4] of 20 nM and an IC50 [5] of 40 nM.

Compound `N=C(N)c1ccc(C(=O)NCC(=O)c2ccc(OCC(=O)O)cc2)cc1` has a Ratio [1] of 0.004, a Ratio [2] of 8400 and an IC50 [3] of 90 nM. The IC50 [4] was 130 nM and the IC50 [5] was 90 nM.

For `C[C@@H](Cc1ccc(OCC(=O)O)cc1)NS(=O)(=O)c1ccc(C(=N)N)cc1`, the Ratio [1] was 0.34, the Ratio [2] was 1700 and the IC50 [3] was 7400 nM. For the same compound, the IC50 [4] was 11000 nM and the IC50 [5] was 9300 nM.

In the case of `N=C(N)c1ccc(C(=O)N[C@@H](CCCN)C(=O)N2CCC(OCC(=O)O)CC2)cc1`, the Ratio [1] is reported as 0.009, the Ratio [2] is reported as greater than 30000 and the IC50 [3] is reported as 100 nM. It also gave an IC50 [4] of 70 nM and an IC50 [5] of 70 nM.

With `N=C(N)c1ccc(C(=O)NCCc2ccc(OCC(=O)O)cc2)cc1` the Ratio [1] was 0.028, the Ratio [2] was 1300 and the IC50 [3] was 800 nM. For the same compound, the IC50 [4] was 300 nM and the IC50 [5] was 400 nM.

`N=C(N)c1ccc(C(=O)NCCC(=O)N[C@@H](CC(=O)O)C(=O)N[C@@H](Cc2ccccc2)C(=O)O)cc1` gave a Ratio [1] of 0.0003, a Ratio [2] of 4500 and an IC50 [3] of 60 nM. The IC50 [4] was 60 nM and the IC50 [5] was 70 nM.

`N=C(N)c1ccc(CC(N)C(=O)Nc2cccc(C(=O)NCCC(=O)O)c2)cc1` (stereo unspecified) showed a Ratio [1] of 10, a Ratio [2] of 2500 and an IC50 [3] of 95000 nM. For the same compound, the IC50 [4] was 153000 nM and the IC50 [5] was 95000 nM.

For `COc1ccc(CCNC(=O)[C@H](CC(=O)O)NC(=O)CCNC(=O)c2ccc(C(=N)N)cc2)cc1`, the Ratio [1] was 0.002, the Ratio [2] was 8000 and the IC50 [3] was 120 nM. For the same compound, the IC50 [4] was 100 nM and the IC50 [5] was 130 nM.

With `C[C@@H](NC(=O)c1ccc(C(=N)N)cc1)C(=O)N1CCC(OCC(=O)O)CC1` the Ratio [1] was 0.007, the Ratio [2] was greater than 9000 and the IC50 [3] was 900 nM. For the same compound, the IC50 [4] was 1100 nM and the IC50 [5] was 1100 nM.

Compound `N=C(N)c1ccc(C(=O)Nc2cccc(C(=O)NCCC(=O)O)c2)cc1` has a Ratio [1] of 0.0005, a Ratio [2] of 8000 and an IC50 [3] of 200 nM. It also gave an IC50 [4] of 400 nM and an IC50 [5] of 500 nM.

In the case of `N=C(N)c1ccc(C(=O)NCCC(=O)NCCC(=O)O)cc1`, the Ratio [1] is reported as 0.007, the IC50 [3] is reported as 1100 nM and the IC50 [4] is reported as 900 nM. The IC50 [5] was 900 nM.

Compound `N=C(N)c1ccc(C(=O)N[C@@H](Cc2ccc(O)cc2)C(=O)N2CCC(OCC(=O)O)CC2)cc1` [LAMIFIBAN] has a Ratio [1] of 0.0002, a Ratio [2] of 17500 and an IC50 [3] of 30 nM. For the same compound, the IC50 [4] was 20 nM and the IC50 [5] was 30 nM.

Compound `CC(C)(Oc1ccc(CCNS(=O)(=O)c2ccc(C(=N)N)cc2)cc1)C(=O)O` has a Ratio [1] greater than 100, an IC50 [3] greater than 200000 nM and an IC50 [4] greater than 200000 nM. It also gave an IC50 [5] greater than 200000 nM.

For `CC(C)[C@H](NC(=O)[C@H](CC(=O)O)NC(=O)CNC(=O)Cc1ccc(C(=N)N)cc1)C(=O)O`, the Ratio [1] was 0.001, the Ratio [2] was 560 and the IC50 [3] was 300 nM. The IC50 [4] was 500 nM and the IC50 [5] was 300 nM.

For `C[C@@]1(C(=O)N2CCC(OCC(=O)O)CC2)CCCN1C(=O)c1ccc(C(=N)N)cc1`, the Ratio [1] was 0.37, the Ratio [2] was 12000 and the IC50 [3] was 13000 nM. The IC50 [4] was 15000 nM and the IC50 [5] was 49000 nM.

With `COC(=O)COc1ccc(CCNC(=O)c2ccc(C(=N)N)cc2)cc1` the Ratio [1] was 0.45, the Ratio [2] was 2300 and the IC50 [3] was 900 nM. It also gave an IC50 [4] of 300 nM and an IC50 [5] of 500 nM.

`N=C(N)c1ccc(C(=O)N2CCC[C@H]2C(=O)N2CCC(OCC(=O)O)CC2)cc1` showed a Ratio [1] of 0.002, an IC50 [3] of 60 nM and an IC50 [4] of 110 nM. For the same compound, the IC50 [5] was 50 nM.

Compound `CC(C)[C@H](NC(=O)[C@H](CC(=O)O)NC(=O)CCCNC(=O)c1ccc(C(=N)N)cc1)C(=O)O` has a Ratio [1] of 0.002, a Ratio [2] of 1700 and an IC50 [3] of 700 nM. For the same compound, the IC50 [4] was 700 nM and the IC50 [5] was 700 nM.

`CN(CC(=O)c1ccc(OCC(=O)O)c(OCC(=O)O)c1)C(=O)c1ccc(C(=N)N)cc1` showed a Ratio [1] of 0.0001, a Ratio [2] of 37000 and an IC50 [3] of 70 nM. It also gave an IC50 [4] of 70 nM and an IC50 [5] of 60 nM.

`N=C(N)c1cccc(S(=O)(=O)NCCc2ccc(OCC(=O)O)cc2)c1` gave a Ratio [6] of 24, an IC50 [3] greater than 200000 nM and an IC50 [4] greater than 200000 nM. For the same compound, the IC50 [5] was greater than 200000 nM.

Compound `C[C@H](Cc1ccc(OCC(=O)O)cc1)NS(=O)(=O)c1ccc(C(=N)N)cc1` has a Ratio [1] of 10.5, a Ratio [2] greater than 30000 and an IC50 [3] of 115000 nM. It also gave an IC50 [4] of 102000 nM and an IC50 [5] of 103000 nM.

With `N=C(N)c1ccc(S(=O)(=O)NCCc2ccc(OCC(=O)O)cc2)cc1` the Ratio [1] was 0.2, the IC50 [3] was 15000 nM and the IC50 [4] was 12000 nM. It also gave an IC50 [5] of 12000 nM.

`N=C(N)NCCC[C@H](N)C(=O)NCC(=O)N[C@@H](CC(=O)O)C(=O)N[C@@H](CO)C(=O)O` showed a Ratio [1] of 1, a Ratio [2] of 1 and an IC50 [3] of 88000 nM. The IC50 [4] was 142000 nM and the IC50 [5] was 135000 nM.
